Test results taken from ChEMBL document CHEMBL3421595, “Design and Synthesis of New α-Naphthoflavones as Cytochrome P450 (CYP) 1B1 Inhibitors To Overcome Docetaxel-Resistance Associated with CYP1B1 Overexpression” (J Med Chem, 2015).

Key:
[1] = target: T1, Cytochrome P450 1B1 (Homo sapiens, UniProt Q16678); test: Inhibition of human CYP1B1 assessed as reduction in 7-ethoxyresorufin O-deethylation activity by fluorescence based EROD assay
T1 sequence (Q16678 whole entry): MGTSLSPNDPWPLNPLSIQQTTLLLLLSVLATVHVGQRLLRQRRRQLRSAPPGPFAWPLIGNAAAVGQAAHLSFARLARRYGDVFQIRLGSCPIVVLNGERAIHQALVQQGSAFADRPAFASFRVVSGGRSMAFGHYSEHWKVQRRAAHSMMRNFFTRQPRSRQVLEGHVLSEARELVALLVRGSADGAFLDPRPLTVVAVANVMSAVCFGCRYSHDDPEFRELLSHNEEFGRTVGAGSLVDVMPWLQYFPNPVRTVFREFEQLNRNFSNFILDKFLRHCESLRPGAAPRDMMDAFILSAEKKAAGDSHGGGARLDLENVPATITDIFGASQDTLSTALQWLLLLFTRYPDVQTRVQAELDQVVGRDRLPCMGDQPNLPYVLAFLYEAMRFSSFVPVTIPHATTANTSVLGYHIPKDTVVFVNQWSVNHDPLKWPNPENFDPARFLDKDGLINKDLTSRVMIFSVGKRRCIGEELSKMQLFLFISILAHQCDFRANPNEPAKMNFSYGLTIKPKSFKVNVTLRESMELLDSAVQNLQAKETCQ
Summary of the method: (§1)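 Recombinant human CYP1B1, 1A1 and 1A2 in a standard EROD assay. NADPH regeneration system: 1.3 mM NADP+, 3.3 mM G-6-P, 0.5 U/mL G6-PD. Incubation time 35 min for CYP1B1, 15 min for 1A1 and 50 min for 1A2. IC50 by Probit analysis; selectivity taken as the ratio of IC50 values.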

[2] = target: T2, Cytochrome P450 1A1 (Homo sapiens, UniProt P04798); test: Inhibition of human CYP1A1 assessed as reduction in 7-ethoxyresorufin O-deethylation activity by fluorescence based EROD assay; format: ADME
T2 sequence (P04798 whole entry): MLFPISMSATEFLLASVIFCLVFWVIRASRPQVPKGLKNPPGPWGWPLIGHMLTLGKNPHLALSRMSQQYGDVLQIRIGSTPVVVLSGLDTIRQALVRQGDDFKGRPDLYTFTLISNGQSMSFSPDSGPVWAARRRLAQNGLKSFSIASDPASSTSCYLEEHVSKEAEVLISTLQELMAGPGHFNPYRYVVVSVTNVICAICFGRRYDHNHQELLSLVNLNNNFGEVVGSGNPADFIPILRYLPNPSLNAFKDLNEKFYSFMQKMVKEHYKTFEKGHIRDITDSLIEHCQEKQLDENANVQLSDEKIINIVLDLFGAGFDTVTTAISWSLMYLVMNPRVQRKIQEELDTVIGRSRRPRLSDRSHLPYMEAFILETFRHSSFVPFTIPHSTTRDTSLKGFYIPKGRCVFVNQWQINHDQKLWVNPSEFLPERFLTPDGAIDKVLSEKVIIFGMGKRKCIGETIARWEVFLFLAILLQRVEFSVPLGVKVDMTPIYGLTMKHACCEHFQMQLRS
Summary of the method: (§2)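 Recombinant human CYP1B1, 1A1 and 1A2 in a standard EROD assay. 7-Ethoxyresorufin fixed at 150 nM. NADPH regeneration system: 1.3 mM NADP+, 3.3 mM G-6-P, 0.5 U/mL G6-PD. Incubation time 35 min for CYP1B1, 15 min for 1A1 and 50 min for 1A2. Resorufin fluorescence read at ex 545 / em 590 nm. IC50 by Probit analysis; selectivity taken as the ratio of IC50 values.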

[3] = target: T3, Cytochrome P450 1A2 (Homo sapiens, UniProt P05177); test: Inhibition of human CYP1A2 assessed as reduction in 7-ethoxyresorufin O-deethylation activity by fluorescence based EROD assay; format: ADME; summary of the method: as §1
T3 sequence (P05177 whole entry): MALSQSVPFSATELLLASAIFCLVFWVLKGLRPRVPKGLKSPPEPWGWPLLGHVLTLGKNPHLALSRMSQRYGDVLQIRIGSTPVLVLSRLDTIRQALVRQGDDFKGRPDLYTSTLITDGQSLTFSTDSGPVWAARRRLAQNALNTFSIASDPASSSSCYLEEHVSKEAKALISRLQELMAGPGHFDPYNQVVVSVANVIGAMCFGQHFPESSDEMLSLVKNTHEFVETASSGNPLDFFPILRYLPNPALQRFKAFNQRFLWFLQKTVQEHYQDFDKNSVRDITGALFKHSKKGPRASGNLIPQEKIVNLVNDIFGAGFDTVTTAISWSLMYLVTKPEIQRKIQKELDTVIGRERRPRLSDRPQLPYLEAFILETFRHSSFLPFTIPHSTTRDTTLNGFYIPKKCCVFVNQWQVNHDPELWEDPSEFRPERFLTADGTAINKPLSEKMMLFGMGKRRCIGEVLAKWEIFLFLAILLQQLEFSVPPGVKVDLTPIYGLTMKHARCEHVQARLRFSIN

[4] = species: Homo sapiens; test: Selectivity index, ratio of IC50 for human CYP1A1 to IC50 for human CYP1B1; summary of the method: as §2
[5] = species: Homo sapiens; test: Selectivity index, ratio of IC50 for human CYP1A2 to IC50 for human CYP1B1; summary of the method: as §2

COc1ccc(OC)c2c1c(OC)cc1c(=O)c(OCCCCCCOC(=O)CN)c(-c3cccc(F)c3)oc12
IC50 [1]: 68.8 nM | IC50 [2]: 36.2 nM | IC50 [3]: 120 nM | Ratio IC50 [4]: 0.53 | Ratio IC50 [5]: 1.7

COc1ccc(OC)c2c1c(OC)cc1c(=O)c(O)c(-c3ccc(Cl)cc3)oc12
IC50 [1]: 5 nM | IC50 [2]: 26.9 nM | IC50 [3]: 83.3 nM | Ratio IC50 [4]: 5.4 | Ratio IC50 [5]: 17

COc1ccc(OC)c2c1c(OC)cc1c(=O)cc(-c3ccccc3O)oc12
IC50 [1]: 62.9 nM | IC50 [2]: 12.1 nM | IC50 [3]: 50.6 nM | Ratio IC50 [4]: 0.19 | Ratio IC50 [5]: 0.8

COc1ccc(OC)c2c1c(OC)cc1c(=O)c(O)c(-c3cccc(Cl)c3)oc12
IC50 [1]: 3.5 nM | IC50 [2]: 46 nM | IC50 [3]: 42.5 nM | Ratio IC50 [4]: 13 | Ratio IC50 [5]: 12

COc1ccc(OC)c2c1c(OC)cc1c(=O)c(O)c(-c3ccc(F)cc3)oc12
IC50 [1]: 0.8 nM | IC50 [2]: 11.8 nM | IC50 [3]: 57.6 nM | Ratio IC50 [4]: 15 | Ratio IC50 [5]: 72

COc1ccc(OC)c2c1c(OC)cc1c(=O)cc(-c3ccc(OCc4ccccc4)c(OCc4ccccc4)c3)oc12
IC50 [1]: > 100000 nM | IC50 [2]: 535 nM | IC50 [3]: 96.9 nM

COc1ccc(OC)c2c1c(OC)cc1c(=O)c(O)c(-c3ccccc3)oc12
IC50 [1]: 2.3 nM | IC50 [2]: 31.6 nM | IC50 [3]: 34.4 nM | Ratio IC50 [4]: 14 | Ratio IC50 [5]: 15

COc1ccc(OC)c2c1c(OC)cc1c(=O)c(O)c(-c3ccccc3F)oc12
IC50 [1]: 1.2 nM | IC50 [2]: 27.5 nM | IC50 [3]: 29.4 nM | Ratio IC50 [4]: 23 | Ratio IC50 [5]: 25

COc1ccc(OC)c2c1c(OC)cc1c(=O)c(OCCOC(=O)CN)c(-c3cccc(F)c3)oc12
IC50 [1]: 19.6 nM | IC50 [2]: 13.6 nM | IC50 [3]: 56.2 nM | Ratio IC50 [4]: 0.69 | Ratio IC50 [5]: 2.9

COc1ccc(-c2cc(=O)c3cc(OC)c4c(OC)ccc(OC)c4c3o2)cc1
IC50 [1]: 1.1 nM | IC50 [2]: 12.9 nM | IC50 [3]: 16.4 nM | Ratio IC50 [4]: 12 | Ratio IC50 [5]: 15

COc1ccc(OC)c2c1c(OC)cc1c(=O)c(OCCCCCCCCOC(=O)CN)c(-c3cccc(F)c3)oc12
IC50 [1]: 12.3 nM | IC50 [2]: 20.2 nM | IC50 [3]: 129 nM | Ratio IC50 [4]: 1.6 | Ratio IC50 [5]: 10

COc1ccc(OC)c2c1c(OC)cc1c(=O)c(OCCOC(=O)[C@@H](N)C(C)C)c(-c3cccc(F)c3)oc12
IC50 [1]: 114 nM | IC50 [2]: 192 nM | IC50 [3]: 68.3 nM | Ratio IC50 [4]: 1.7 | Ratio IC50 [5]: 0.6

COc1ccc(OC)c2c1c(OC)cc1c(=O)cc(-c3ccccc3F)oc12
IC50 [1]: 0.2 nM | IC50 [2]: 5.9 nM | IC50 [3]: 22.1 nM | Ratio IC50 [4]: 29.5 | Ratio IC50 [5]: 111

COc1ccc(OC)c2c1c(OC)cc1c(=O)cc(-c3cccc(Cl)c3)oc12
IC50 [1]: 0.3 nM | IC50 [2]: 6.4 nM | IC50 [3]: 61.1 nM | Ratio IC50 [4]: 21 | Ratio IC50 [5]: 204

COc1ccc(-c2cc(=O)c3cc(OC)c4c(OC)ccc(OC)c4c3o2)cc1OC
IC50 [1]: 2.5 nM | IC50 [2]: 11.5 nM | IC50 [3]: 19.3 nM | Ratio IC50 [4]: 4.6 | Ratio IC50 [5]: 7.7

COc1ccc(OC)c2c1c(OC)cc1c(=O)cc(-c3ccc(Cl)cc3)oc12
IC50 [1]: 0.2 nM | IC50 [2]: 1.8 nM | IC50 [3]: 27.7 nM | Ratio IC50 [4]: 9 | Ratio IC50 [5]: 139

COc1ccc(OC)c2c1c(OC)cc1c(=O)cc(-c3ccccc3Cl)oc12
IC50 [1]: 1.1 nM | IC50 [2]: 19.2 nM | IC50 [3]: 58 nM | Ratio IC50 [4]: 17.5 | Ratio IC50 [5]: 53

COc1ccc(OC)c2c1c(OC)cc1c(=O)cc(-c3cccc(F)c3)oc12
IC50 [2]: 11.5 nM | IC50 [3]: 36.7 nM | Ratio IC50 [4]: 267 | Ratio IC50 [5]: 853

COc1ccc(OC)c2c1c(OC)cc1c(=O)c(OCCOC(=O)[C@H](C)N)c(-c3cccc(F)c3)oc12
IC50 [1]: 98.4 nM | IC50 [2]: 39.4 nM | IC50 [3]: 85.9 nM | Ratio IC50 [4]: 0.4 | Ratio IC50 [5]: 0.87

COc1cc(-c2cc(=O)c3cc(OC)c4c(OC)ccc(OC)c4c3o2)cc(OC)c1OC
IC50 [1]: 9.8 nM | IC50 [2]: 22.5 nM | IC50 [3]: 23.5 nM | Ratio IC50 [4]: 2.3 | Ratio IC50 [5]: 2.4

COc1ccccc1-c1cc(=O)c2cc(OC)c3c(OC)ccc(OC)c3c2o1
IC50 [1]: 9 nM | IC50 [2]: 18.8 nM | IC50 [3]: 13.5 nM | Ratio IC50 [4]: 2.1 | Ratio IC50 [5]: 1.5

COc1ccc(OC)c2c1c(OC)cc1c(=O)c(O)c(-c3cccc(F)c3)oc12
IC50 [1]: 0.3 nM | IC50 [2]: 66.9 nM | IC50 [3]: 26.5 nM | Ratio IC50 [4]: 223 | Ratio IC50 [5]: 88

COc1ccc(OC)c2c1c(OC)cc1c(=O)c(O)c(-c3ccccc3Cl)oc12
IC50 [1]: 1.6 nM | IC50 [2]: 32.9 nM | IC50 [3]: 49.6 nM | Ratio IC50 [4]: 21 | Ratio IC50 [5]: 31

COc1ccc(OC)c2c1c(OC)cc1c(=O)cc(-c3ccc(O)cc3)oc12
IC50 [1]: 643 nM | IC50 [2]: 114 nM | IC50 [3]: 58.4 nM | Ratio IC50 [4]: 0.18 | Ratio IC50 [5]: 0.09

COc1ccc(OC)c2c1c(OC)cc1c(=O)cc(-c3ccc(F)cc3)oc12
IC50 [1]: 0.3 nM | IC50 [2]: 9.8 nM | IC50 [3]: 15.4 nM | Ratio IC50 [4]: 33 | Ratio IC50 [5]: 51
